Rows were chosen to be rich in hits. Some 2.8% of all compounds tested hit in one or more screens of this group.
E-selectin induc – induces E-selectin expression in human endothelial cells | P16581 | HUVEC E-selectin immunofluorescence imaging; normalized: neutral wells 0, TNF-alpha wells 100 | 260,000 compounds, 0.37% hits | activation, % at 7.58 µM;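 active = mean E-selectin-positive cell signal at least 10% of the positive control, reached in at least 60% of replicates, without over 20% cell loss; inconclusive = no rule given, readout overlaps actives, possibly toxicity-flagged; inactive = the rest, including those meeting only one limit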
Target sequence (P16581 whole entry, looked up): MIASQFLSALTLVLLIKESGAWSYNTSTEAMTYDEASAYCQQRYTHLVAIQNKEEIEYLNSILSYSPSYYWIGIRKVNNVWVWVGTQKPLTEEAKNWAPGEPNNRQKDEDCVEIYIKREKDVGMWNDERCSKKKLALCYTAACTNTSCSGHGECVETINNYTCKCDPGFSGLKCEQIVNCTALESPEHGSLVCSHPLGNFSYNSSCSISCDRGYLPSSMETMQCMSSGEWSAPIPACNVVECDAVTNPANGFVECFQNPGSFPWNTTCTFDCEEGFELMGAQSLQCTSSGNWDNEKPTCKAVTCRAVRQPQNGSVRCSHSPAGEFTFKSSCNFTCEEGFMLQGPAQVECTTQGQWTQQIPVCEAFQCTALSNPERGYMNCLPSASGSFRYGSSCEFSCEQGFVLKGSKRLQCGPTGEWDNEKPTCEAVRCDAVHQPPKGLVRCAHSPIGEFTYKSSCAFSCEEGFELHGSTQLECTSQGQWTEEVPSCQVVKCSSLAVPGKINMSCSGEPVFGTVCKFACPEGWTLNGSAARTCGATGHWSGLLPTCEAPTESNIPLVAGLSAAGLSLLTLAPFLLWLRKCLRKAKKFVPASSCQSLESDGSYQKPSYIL
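Assay system: HUVEC primary endothelial cells. Input: 3,000 HUVEC seeded per well. Doses: one compound dose added by pin transfer. Read-out basis: % PE-positive cells. Benchmarks: TNF-alpha high, DMSO low. Detection: immunofluorescence imaging. Buffer or medium: EGM-2, gelatin.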
SIRT5 block – inhibitors of human sirtuin-5 desuccinylase | Q9NXA8 | Purified SirT5, succinyl-peptide AMC, trypsin-coupled fluorescence | inhibition, % at 15 µM | 330,000 compounds, 1.1% hits; in the data active = inhibition above about 15%; inconclusive = no clear call, values can overlap the other calls
DENV2 CPE rescue – DENV2-induced cell death inhibition; 350,000 compounds, 1.7% hits; DENV2-infected cells, cytopathic effect rescue, plate reader; CPE inhibition, % at 9.99 µM; in the data active = CPE inhibition above about 20%, passing the limit was not always enough; inconclusive = no clear call, values can overlap the other calls; tested in BHK-21 cells
Numbers stand for hits; 0 = inactive; ? = inconclusive; - = no result shown; ! = repeats disagree.

SMILES	E-selectin induc	SIRT5 block	DENV2 CPE rescue
C[C@H](CO)N1C[C@H](C)[C@H](CN(C)CC2CC2)OCCCC[C@H](C)Oc2ccc(NC(=O)Nc3ccc4c(c3)OCO4)cc2C1=O	-	0	0
CCCNC(=O)N1C[C@@H](C)[C@H](OC)CN(C)C(=O)c2ccc(NC(=O)C3CCC3)cc2OC[C@H]1C	0	0	40
CCC(=O)N[C@H]1C=C[C@@H](CC(=O)NCc2ccccc2OC)O[C@@H]1CO	0	0	0
O=C(C[C@H]1CC[C@@H](NS(=O)(=O)c2ccc(F)cc2)[C@@H](CO)O1)N1CCC(Cc2ccccc2)CC1	0	0	0
Cc1noc(C)c1NC(=O)Nc1ccc2c(c1)CC(=O)N([C@@H](C)CO)C[C@H](C)[C@@H](CN(C)S(=O)(=O)c1cn(C)cn1)O2	0	-	0
C[C@H](CO)N1C[C@H](C)[C@H](CN(C)Cc2ccncc2)OCCCC[C@H](C)Oc2ccc(NC(=O)c3ccncc3)cc2C1=O	0	0	0
N#C[C@@H]1[C@H](c2ccccc2-c2ccccc2F)[C@H](CO)N1C(=O)Cc1ccccc1	0	0	0
Cc1ccc(S(=O)(=O)N(C)C[C@H]2Oc3ccc(NC(=O)NC4CCCCC4)cc3C(=O)N([C@H](C)CO)C[C@H]2C)cc1	0	0	0
CN1CCS/C1=C/C=C1\SC(=S)N(CC(=O)O)C1=O	0	0	0
C[C@@H]1CCCCO[C@H](CN(C)C(=O)CCCN(C)C)[C@@H](C)CN([C@@H](C)CO)C(=O)c2cc(NC(=O)Nc3cccc4ccccc34)ccc2O1	0	18	0
COc1ccc(CC(=O)OCC(=O)c2ccc(OC)c(OC)c2)cc1	0	0	30
C[C@H](O)C#Cc1ccc2c(c1)O[C@H](CN(C)C(=O)C1CCCCC1)[C@H](C)CN([C@H](C)CO)S2(=O)=O	-	0	0
COc1cccc(NC(=O)Nc2ccc3c(c2)OC[C@H](C)NC[C@@H](C)[C@H](OC)CN(C)C3=O)c1	0	0	22
O=C(c1cccnc1)N1CC[C@@H]2[C@H]1c1cc(C#Cc3cccnc3)ccc1N[C@@H]2CO	0	0	0
Cc1ccc(S(=O)(=O)N(C)C[C@H]2OCCCC[C@@H](C)Oc3ccc(NC(=O)NC4CCCCC4)cc3C(=O)N([C@@H](C)CO)C[C@@H]2C)cc1	0	0	0
C[C@H](CO)N1C[C@H](C)[C@H](CN(C)Cc2ccc(C(=O)O)cc2)OCCCC[C@H](C)Oc2ccc(NC(=O)Nc3ccccc3)cc2C1=O	-	0	0
CC(=O)N1CC2(C1)[C@H](c1ccc(-c3cccc(F)c3)cc1)[C@H](CO)N2CC1CCCC1	0	-	0
Cc1ccc(OCC(=O)Nc2nnc(S(=O)(=O)N3CCCCCC3)s2)cc1C	0	0	0
C[C@@H]1CN([C@@H](C)CO)C(=O)c2cccc(NC(=O)CCCCCC(=O)Nc3ccccc3N)c2O[C@@H]1CN(C)Cc1ccc2c(c1)OCO2	0	0	50
C[C@H](CO)N1C[C@H](C)[C@H](CN(C)S(=O)(=O)c2ccc(F)cc2)OCCCC[C@H](C)Oc2ccc(NC(=O)Nc3ccc(C(F)(F)F)cc3)cc2C1=O	-	0	0
COc1ccccc1Cn1c(=S)[nH]c2cc(C(=O)N3CC(C)CC(C)C3)ccc2c1=O (stereo not drawn)	0	0	22
CCOC(=O)[C@]12CCCC=C1N(CCC1=CCCCC1)C(=O)[C@H](CC(=O)NCc1cccc3ccccc13)C2	0	0	22
CCc1ccc(NC(=O)c2cc(C)nn2-c2ccccc2)cc1	0	0	0
COc1ccc(S(=O)(=O)Nc2ccc3c(c2)C(=O)N([C@@H](C)CO)C[C@@H](C)[C@@H](CN(C)S(=O)(=O)c2cccs2)OCCCC[C@@H](C)O3)cc1	-	0	0
CO[C@@H]1CN(C)C(=O)c2ccc(NC(=O)c3cccc(F)c3)cc2OC[C@@H](C)NC[C@H]1C	0	0	30.7
SMILES	E-selectin induc	SIRT5 block	DENV2 CPE rescue
CCOc1ccc(S(=O)(=O)N=C(c2ccccc2)N2CCOCC2)cc1	0	0	0
Cc1noc(C)c1S(=O)(=O)Nc1ccc2c(c1)CC(=O)N([C@H](C)CO)C[C@@H](C)[C@H](CN(C)Cc1ccc(Cl)c(Cl)c1)O2	0	0	0
CC(=O)OCC(C)n1[nH]c2ccccc2c1=O (stereo not drawn)	0	40	0
O=C(C[C@@H]1C=C[C@H](NC(=O)c2ccncc2)[C@H](CO)O1)Nc1ccccc1	0	0	0
C[C@H](CO)N1C[C@H](C)[C@@H](CN(C)C(=O)NC2CCCCC2)Oc2cc(C#Cc3ccc(F)cc3)ccc2S1(=O)=O	0	18	?
C[C@@H]1CN([C@@H](C)CO)C(=O)c2cc(Br)cnc2O[C@@H]1CN(C)Cc1ccncc1	0	0	0
CCN(C[C@H]1N[C@H](CO)[C@@H]1c1ccccc1)C(=O)c1ccncc1	0	0	-
C[C@@H]1CCCCO[C@@H](CN(C)S(C)(=O)=O)[C@H](C)CN([C@@H](C)CO)C(=O)c2cc(NC(=O)c3ccccc3)ccc2O1	0	0	0
CCN1CCN(Cc2ccc(NC(=O)c3ccc(C)c(NC(=O)c4cc(-c5ccc(Br)cc5)n[nH]4)c3)cc2C(F)(F)F)CC1	0	0	36
CNC(=O)C[C@H]1CC[C@@H]2[C@H](COc3ccc(NC(=O)Cc4cccs4)cc3C(=O)N2C)O1	0	-	0
CNC[C@H]1Oc2ncc(-c3ccc(OC)cc3)cc2C(=O)N([C@@H](C)CO)C[C@@H]1C	0	-	-
O=C(N[C@@H]1CC[C@@H](CC(=O)N2CCN(c3ccccc3)CC2)O[C@H]1CO)c1ccncc1	0	0	31
